Screens as filed in PubChem BioAssay.
MDM2 E3 inh: Mdm2 E3 ligase (human) inhibition. AID 1230. cell-based MDM2 ubiquitination luciferase reporter, 2 h; 0 = plate control, 100 = twice control, blank-subtracted. Q00987. 210,000 compounds, 0.11% hits. signal enhancement, % at 5 µM;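 active = signal enhancement of 30% or more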;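 note: luminescence tracks abundance of the self-degrading MDM2-luciferase fusion protein; higher signal means inhibition of MDM2 E3 ligase activity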
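Assay system: stable mammalian line carrying autodegrading MDM2–luciferase fusion reporter; Input: 2000 cells in each well; Compound dosing: single-point 5 µM; Schedule: 2 h compound exposure at 37 °C; Signal: SteadyLite luciferase luminescence after 15 min room-temperature reagent incubation; Evaluation: % luminescence enhancement versus blank-corrected plate control mean; Benchmarks: plate controls and plate blanks.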
H9c2 TAG inh: reduces triacylglycerol accumulation in H9c2 cells; Nile Red lipid (TAG) fluorescence; cells loaded with 200 µM oleic acid; inhibition, % at 12.5 µM; 230,000 compounds, 0.66% hits;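 active = pattern-corrected inhibition of lipid staining of at least 50% with the nuclear-stain viability signal not falling by more than 50%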;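 note: 0% = DMSO wells and 100% = triacsin C control wells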
Hck Nef HTS: human Hck-Nef kinase inhibition | P08631 | Recombinant Hck-YEEI plus Nef, Z-Lyte FRET kinase assay | inhibition, % at 20 µM | 220,000 compounds, 0.68% hits;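 active = Hck-Nef kinase inhibition above about 50%, limit read from the data; inactive = inhibition below that limit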;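 note: 0% = DMSO with Hck plus Nef and 100% = Hck alone without Nef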
Target sequence (P08631 whole entry, looked up): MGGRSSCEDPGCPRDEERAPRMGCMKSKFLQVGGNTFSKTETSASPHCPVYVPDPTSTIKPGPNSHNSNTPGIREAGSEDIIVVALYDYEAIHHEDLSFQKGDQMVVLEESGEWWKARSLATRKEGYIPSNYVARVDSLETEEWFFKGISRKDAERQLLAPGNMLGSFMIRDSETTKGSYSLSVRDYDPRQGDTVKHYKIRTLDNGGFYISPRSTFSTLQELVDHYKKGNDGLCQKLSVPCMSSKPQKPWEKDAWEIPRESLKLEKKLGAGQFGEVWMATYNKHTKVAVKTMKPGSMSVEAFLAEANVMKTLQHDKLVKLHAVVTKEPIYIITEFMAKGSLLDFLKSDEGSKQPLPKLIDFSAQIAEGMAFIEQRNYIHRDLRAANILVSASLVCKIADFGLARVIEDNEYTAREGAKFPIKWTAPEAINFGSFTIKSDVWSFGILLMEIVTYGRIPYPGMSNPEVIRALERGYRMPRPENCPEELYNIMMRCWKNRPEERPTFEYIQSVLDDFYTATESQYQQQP
PERK inhibitor: inhibitors of human PERK kinase | Q9NZJ5 | CHO PERK-DD fusion, SEAP luminescence translation reporter | inhibition, % at 5.6 µM | 220,000 compounds, 0.17% hits;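 active = inhibition above the mean inhibition of all tested compounds plus 3 SD, set separately per screening campaign, cut at about 2.9% in these data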;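 note: PERK kinase domain activated by AP20187 dimerizer at 100 nM; 0% = DMSO with dimerizer and 100% = rapamycin at 8.4 µM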
PKD1 kinase inh: inhibitors of human PKD1 kinase | 200,000 compounds, 0.056% hits | inhibition, % (no concentration beside the values) | AID 797 | PKD1 kinase fluorescence polarization assay; in the data active = inhibition above about 50%
Rad51 HR inh: Rad51 (human) homologous recombination inhibition; AID 1385; 200,000 compounds, 0.085% hits; hRad51 DNA strand exchange, fluorescence dequenching; inhibition, % at 10 µM;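 active = inhibition above 40% at the single screening dose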;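 note: 0% = DMSO control wells and 100% = blanks with heterologous ssDNA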
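Read-out basis: percent inhibition relative to plate controls and blanks / Assay system: human Rad51 nucleoprotein filaments preassembled on unlabelled ssDNA / Timing: filaments 15 min 37 °C, then compound 30 min / Control set: per-plate controls and blanks / Technique: fluorescence dequenching at 485/520 nm / Compound: 10 µM final, single point / Also added: Fluorescein- and BHQ1-tagged 47-mer duplex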
PKD FP artifact: interferes with fluorescence polarization in PKD inhibitor counter-screen; PKD1 FP assay interference counter-screen; 85 tested, under 10 active; shares compounds with PKD1 kinase inh; inhibition, % at 10 µM; AID 1315; call rule not given here
Hck Nef conf: Hck-Nef kinase inhibition, confirmation. shares compounds with Hck Nef HTS. Recombinant Hck-YEEI:Nef, Z-Lyte FRET kinase assay. calls only at 10 µM. 1,300 compounds, 28% hits;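 active = average inhibition of at least 50%, with Z-scores no higher than 3 in both the phospho-tyrosine peptide and fluorescence counterscreens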
Numbers without * were called inactive; i = inactive; x = not tested or not shown; + = active, no number. Hits are enriched below; roughly 1.3% of the tested compounds scored in any of these assays.

SMILES	MDM2 E3 inh	H9c2 TAG inh	Hck Nef HTS	PERK inhibitor	PKD1 kinase inh	Rad51 HR inh	PKD FP artifact	others
Cc1cccc(NC(=O)c2cc3cc([N+](=O)[O-])ccc3s2)n1	-12	4	51*	1	-8	0	x	Hck Nef conf=i
CCOC(=O)C(NC(C)=O)(Nc1ccc(S(=O)(=O)Nc2onc(C)c2C)cc1)C(F)(F)F (stereo unspecified)	-17	12	0	1	8	2	x
Cc1cc(C)c(NC(=O)COC(=O)c2cccc3c2C(=O)c2ccccc2C3=O)c(C)c1	-9	-5	1	1	1	3	x
Cn1ncc2c(N3CCN(c4ccc(Cl)c(Cl)c4)CC3)ncnc21	-46	28	-14	0	-2	10	x
O=C(Nc1cccc(S(=O)(=O)N2CCCCC2)c1)c1ccccn1	-10	-29	-7	0	-4	4	x
CC(C)(C)C(=O)Nc1nc(=S)ss1	-13	-5	-2	0	6	3	x
CN1CCC(n2[nH]c(-c3ccccc3)c(Cc3ccccc3)c2=O)CC1	x	-5	x	x	x	x	x
O=C(NCc1ccc2c(c1)OCO2)C1CCN(c2nccc(C(F)(F)F)n2)CC1	5	4	19	-1	x	12	x
Cc1ccc(-n2nnnc2CNC(=O)c2ccc([N+](=O)[O-])o2)cc1C	x	60	x	x	x	x	x
NC(=O)/C(=N\OC(=O)c1ccco1)c1nc(-c2ccc(Br)cc2)cs1	-7	x	1	1	-8	x	x
CC1CCC(C(C)C)C(OC(=O)Cn2c(-c3ccccc3)[n+](C)c3ccccc32)C1 (stereo unspecified)	-34	x	1	0	10	6	x
CN(C)CCOc1ccc2c(c1)Sc1ccccc1CC2=O	1	x	6	-2	59*	x	-17
Cc1cc(C)cc(-n2c(N)c(C(=O)Nc3c(C)n(C)n(-c4ccccc4)c3=O)c3nc4ccccc4nc32)c1	-8	x	54*	0	11	-12	x
Clc1ccc(Nc2ccc(-n3ccnc3)nn2)cc1Cl	-36	14	-2	-1	52*	-5	-6
Cc1c2c(n3c(nc4ccccc43)c1C#N)N(CCN(C)C)CC2	-1	9	55*	1	2	-2	x	Hck Nef conf=i
CCOc1cc(/C=N/NC(=O)c2ccc(-c3csc(Nc4ccc(C)cc4)n3)cc2)ccc1OCC(=O)O	-6	x	52*	2	-6	-3	x	Hck Nef conf=i
C=CCOc1cccc(C2C(C(=O)c3ccc(C)o3)=C(O)C(=O)N2c2nccs2)c1 (stereo unspecified)	-41	10	1	1	76*	-221	54*
COc1ccc2oc(/C=C/N(C)C)c(C(=O)c3ccc(Cl)cc3)c2c1	-9	x	98*	1	7	-10	x	Hck Nef conf=i
O=C1S/C(=C\C=C\c2ccco2)C(=O)N1c1ccc(O)cc1	-41	x	6	2	-8	-18	x
CNc1nc(-c2cccs2)cc(C(F)(F)F)c1C#N	-11	5	104*	1	x	12	x	Hck Nef conf=i
Nc1nc2ccc([N+](=O)[O-])c(N)c2s1	-11	12	1	0	97*	4	-14
Cc1ccc(NC(=O)Cn2c(O)c(N=NC(=O)c3cc4ccccc4cc3O)c3ccccc32)cc1	-14	x	51*	0	-4	4	x	Hck Nef conf=i
c1ccc(-c2n[nH]c3ccccc23)cc1	-19	x	3	-1	90*	-1	-7
COc1ccc(OCc2nnc(SCC(=O)Nc3cccc(C(C)=O)c3)o2)cc1	x	-2	x	x	x	x	x
Oc1cccc(C=NNc2ccccn2)c1	x	-17	x	x	x	x	x
SMILES	MDM2 E3 inh	H9c2 TAG inh	Hck Nef HTS	PERK inhibitor	PKD1 kinase inh	Rad51 HR inh	PKD FP artifact	others
C(=N\Nc1ccccn1)/c1c[nH]c2ccccc12	10	9	51*	1	x	x	x	Hck Nef conf=i
CC(C)[C@H](CO)Nc1nc(NCc2ccc(S(N)(=O)=O)cc2)c2ncn(C(C)C)c2n1	15	41	29	x	x	0	x
CCCCN(C(=O)CCC(=O)Nc1cc(C)on1)C(C(=O)NC(C)(C)C)c1cccc(OC)c1OC (stereo unspecified)	4	3	5	-1	-3	6	x
COc1ccc(Oc2c(C)oc3c(CN(C)C)c(O)ccc3c2=O)cc1	-22	x	2	0	14	6	x
CS(=O)(=O)N1CCN(c2ccccc2NC(=O)c2ccc(Br)o2)CC1	-1	x	14	0	96*	4	-9
COCc1cc(C)nc(OCC(=O)N/N=C/c2ccc(-c3cc([N+](=O)[O-])ccc3Cl)o2)c1C#N	1	16	93*	0	-4	1	x	Hck Nef conf=i
O=[N+]([O-])c1ccc(NN=Cc2ccccc2)nc1	x	1	x	x	x	x	x
Cc1ccc(NC(=O)CN(C)C(=O)COC(=O)CCS(=O)(=O)c2ccc(C)cc2)cc1	x	-16	x	x	x	x	x
COc1cc(C2=NOC(C(=O)NCc3ccco3)C2)cc(OC)c1OC (stereo unspecified)	-14	x	7	0	112*	-4	-11
Cc1cc(NC(=O)CCSc2nc(-c3ccco3)cc(C(F)(F)F)n2)no1	-7	16	-15	0	-7	6	x
COc1cc(/C=C/c2ccc3cccc(OC)c3n2)c(O)c([N+](=O)[O-])c1	-6	3	69*	1	-6	-2	x	Hck Nef conf=+
CN(C)CC/C=C1\c2ccc(F)cc2Sc2cc(F)c(Cl)cc21	x	61*	x	x	x	x	x
Nc1nc2ccccc2n1/N=C/c1cccnc1	-4	7	6	1	69*	-2	-15
COC(=O)c1ccccc1OCC(=O)NC1CCCCC1	5	x	6	0	85*	-6	-12
CCN(CC)c1ccc(/C=N/NC(=O)c2ccoc2C)cc1	-55	-1	61*	0	x	8	x
COC(=O)C1=CN(Cc2ccc(OC)cc2)C=C(C(=O)OC)C1c1ccsc1	1	x	7	0	0	-6	x
CC(=O)Nc1ccc2[nH]c(C)cc(=O)c2c1	-16	-4	-2	0	-1	7	x
COc1ccccc1S(=O)Cc1ccc(C(=O)O)o1 (stereo unspecified)	5	x	1	0	6	-1	x
O=C1CC(N2CCN(c3ccccc3Cl)CC2)C(=O)N1c1ccc(F)cc1 (stereo unspecified)	-6	x	1	0	51*	6	-12
CCC(C)(C)C1CCC2(CC1)NC(=O)N(CC(=O)NCCOc1ccccc1)C2=O (stereo unspecified)	x	10	x	x	x	x	x
Fc1ccc(N2N=C(c3cccs3)CC2c2ccccc2)cc1 (stereo unspecified)	-4	-33	56*	1	-3	2	x	Hck Nef conf=i
CCCS(=O)(=O)NC(=O)C1(C)CCCN(C(=O)c2cc(OC)c(OC)c(OC)c2)C1 (stereo unspecified)	x	2	x	x	x	x	x
CN(C)c1ccc(/C=C(\C#N)C(=O)Nc2nc3c(s2)CCN(Cc2ccccc2)C3)cc1	-6	-87	0	0	-6	-219	x
Cc1cccc(-c2ncc(CN3CCCC(CO)(Cc4ccccc4C)C3)cn2)c1 (stereo unspecified)	-14	-2	-2	2	-3	-9	x
